The text below walks through data of paper PMC6004563 (ACS Medicinal Chemistry Letters, 2018).

Data set [1] deals with T1, pre-let-7d−Lin28 interaction (Mus musculus, UniProt Q8K3Y3).
T1 sequence (Q8K3Y3 2-209): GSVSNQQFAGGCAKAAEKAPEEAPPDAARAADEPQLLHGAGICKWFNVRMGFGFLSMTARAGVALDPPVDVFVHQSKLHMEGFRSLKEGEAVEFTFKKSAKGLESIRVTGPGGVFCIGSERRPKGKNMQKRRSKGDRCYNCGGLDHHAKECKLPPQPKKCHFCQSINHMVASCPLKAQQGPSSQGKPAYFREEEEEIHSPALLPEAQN
The data set is described as follows: electrophoretic mobility shift assay. It counts as binding, murine. Conditions: pre-let-7d with Lin28, dose response. (In general: In EMSA bound probe runs differently from free probe, usually more slowly.)

The subject of the next data set is biotinylated pre-let-7d. The data set is described as follows: SPR binding to biotinylated pre-let-7d. The note with it: 100, 50, 25, 12.5 and 6.25 µM.
Data set [2] concerns the target Dicer-mediated pre-let-7d maturation (Homo sapiens, UniProt Q9UPY3). The data set is described as follows: Selectivity: Dicer-mediated pre-let-7d maturation. It counts as biochemical. The note with it: compound at 100 µM.
In data set [3] the target is eIF4E−4E-BP1 protein-protein interaction (Homo sapiens, UniProt P06730). The data set can be described thus: Selectivity: cat-ELCCA of the eIF4E−4E-BP1 protein-protein interaction. Conditions: compound at 100 µM. Type of data set: binding.
Data set [4] deals with T2, pre-let-7d–Lin28A interaction (Mus musculus, UniProt Q8K3Y3).
T2 sequence (Q8K3Y3 2-209): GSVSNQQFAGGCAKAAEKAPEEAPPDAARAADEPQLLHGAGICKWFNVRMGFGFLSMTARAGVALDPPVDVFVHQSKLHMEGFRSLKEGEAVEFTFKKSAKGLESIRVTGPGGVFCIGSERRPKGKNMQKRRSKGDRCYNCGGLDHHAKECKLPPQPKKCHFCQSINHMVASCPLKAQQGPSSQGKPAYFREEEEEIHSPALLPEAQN
The data set is described as follows: cat-ELCCA of the pre-let-7d–Lin28A interaction. It counts as binding, murine. The method in brief:
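Murine Lin28A, expressed as an N-terminal HaloTag fusion and biotin-labelled, was immobilised in streptavidin-coated wells. Wells were then incubated with pre-let-7d bearing a 5′-trans-cyclooctene click handle. Bound RNA was detected by click reaction with methyltetrazine-labelled HRP, then HRP substrate, with chemiluminescence as read-out. Washing steps were included.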

In data set [5] the target is T3, HaloTag-mLin28A (biotinylated) (Mus musculus, UniProt Q8K3Y3 1-209).
T3 sequence: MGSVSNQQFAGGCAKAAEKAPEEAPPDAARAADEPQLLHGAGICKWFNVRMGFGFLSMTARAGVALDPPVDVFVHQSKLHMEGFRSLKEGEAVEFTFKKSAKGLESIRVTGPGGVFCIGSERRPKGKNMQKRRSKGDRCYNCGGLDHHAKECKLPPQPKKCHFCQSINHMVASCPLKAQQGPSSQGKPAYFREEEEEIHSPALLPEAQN
The data set can be described thus: cat-ELCCA.

Sequence of eIF4E−4E-BP1 protein-protein interaction (P06730 whole entry): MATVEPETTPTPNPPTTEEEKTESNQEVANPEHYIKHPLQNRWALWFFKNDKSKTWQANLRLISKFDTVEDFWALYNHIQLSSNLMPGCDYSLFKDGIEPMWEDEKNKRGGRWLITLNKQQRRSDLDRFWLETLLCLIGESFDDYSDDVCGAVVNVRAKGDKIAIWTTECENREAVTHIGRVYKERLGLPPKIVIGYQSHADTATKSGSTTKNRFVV
Sequence of Dicer-mediated pre-let-7d maturation (Q9UPY3 whole entry): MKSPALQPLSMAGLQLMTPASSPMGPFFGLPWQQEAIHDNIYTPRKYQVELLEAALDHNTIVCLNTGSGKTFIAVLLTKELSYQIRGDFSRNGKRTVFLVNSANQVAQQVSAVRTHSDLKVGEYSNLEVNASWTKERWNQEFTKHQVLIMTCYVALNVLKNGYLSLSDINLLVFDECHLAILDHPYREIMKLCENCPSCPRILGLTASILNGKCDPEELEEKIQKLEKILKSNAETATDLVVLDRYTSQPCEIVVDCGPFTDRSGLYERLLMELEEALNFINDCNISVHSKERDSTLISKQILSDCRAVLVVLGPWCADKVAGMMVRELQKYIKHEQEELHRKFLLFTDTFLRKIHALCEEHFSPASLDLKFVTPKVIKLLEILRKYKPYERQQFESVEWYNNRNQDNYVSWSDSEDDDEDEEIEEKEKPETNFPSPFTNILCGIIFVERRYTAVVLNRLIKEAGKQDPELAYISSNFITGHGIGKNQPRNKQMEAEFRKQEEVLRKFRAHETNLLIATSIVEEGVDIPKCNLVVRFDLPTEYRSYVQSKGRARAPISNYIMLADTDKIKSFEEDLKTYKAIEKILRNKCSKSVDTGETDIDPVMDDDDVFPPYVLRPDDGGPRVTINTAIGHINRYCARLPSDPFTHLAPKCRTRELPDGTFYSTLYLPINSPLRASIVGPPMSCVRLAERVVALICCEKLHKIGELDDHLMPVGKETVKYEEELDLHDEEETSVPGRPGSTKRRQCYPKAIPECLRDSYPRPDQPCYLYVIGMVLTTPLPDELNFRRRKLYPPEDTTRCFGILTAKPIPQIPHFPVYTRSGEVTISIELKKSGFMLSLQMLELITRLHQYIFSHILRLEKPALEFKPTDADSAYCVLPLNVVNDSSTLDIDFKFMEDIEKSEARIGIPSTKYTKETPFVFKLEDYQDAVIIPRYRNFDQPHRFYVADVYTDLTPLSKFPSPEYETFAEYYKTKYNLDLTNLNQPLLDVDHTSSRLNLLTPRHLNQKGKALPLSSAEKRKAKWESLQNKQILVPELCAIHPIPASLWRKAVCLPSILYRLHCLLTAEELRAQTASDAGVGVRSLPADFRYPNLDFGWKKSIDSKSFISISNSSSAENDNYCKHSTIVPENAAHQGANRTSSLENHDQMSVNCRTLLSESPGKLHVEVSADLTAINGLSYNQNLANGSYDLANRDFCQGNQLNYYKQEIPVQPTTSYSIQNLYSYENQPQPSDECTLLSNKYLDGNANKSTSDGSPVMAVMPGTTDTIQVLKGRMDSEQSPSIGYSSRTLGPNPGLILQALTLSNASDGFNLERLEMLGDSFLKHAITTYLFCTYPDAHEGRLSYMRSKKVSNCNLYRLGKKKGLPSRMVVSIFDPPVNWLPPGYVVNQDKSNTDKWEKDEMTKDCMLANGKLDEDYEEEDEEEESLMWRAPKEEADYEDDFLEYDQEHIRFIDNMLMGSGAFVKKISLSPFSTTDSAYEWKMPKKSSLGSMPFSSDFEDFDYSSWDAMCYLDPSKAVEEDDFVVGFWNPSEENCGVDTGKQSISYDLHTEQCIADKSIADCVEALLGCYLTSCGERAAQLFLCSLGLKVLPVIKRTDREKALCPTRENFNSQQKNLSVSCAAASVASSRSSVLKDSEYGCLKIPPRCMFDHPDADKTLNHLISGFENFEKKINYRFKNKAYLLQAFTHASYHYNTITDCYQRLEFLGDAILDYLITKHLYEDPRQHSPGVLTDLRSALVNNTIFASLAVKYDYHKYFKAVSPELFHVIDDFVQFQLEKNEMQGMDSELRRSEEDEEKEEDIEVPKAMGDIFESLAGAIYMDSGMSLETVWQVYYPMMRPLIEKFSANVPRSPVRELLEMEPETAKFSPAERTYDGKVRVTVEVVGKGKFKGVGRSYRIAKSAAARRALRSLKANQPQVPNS

`Cc1ccc(S(=O)(=O)Nc2ccc(F)cc2NS(=O)(=O)c2ccc(C)cc2)cc1` [CCG-233094]: in data set [1], the “activity in EMSA” value was “concentration-responsive activity”. Further, in the data set on biotinylated pre-let-7d, the “binding to pre-let-7d (SPR)” value is “not pre-let-7d”. Also, in data set [2], the “inhibition of Dicer-mediated pre-let-7d maturation” value was “insignificant inhibition”. In addition, the “inhibition of cat-ELCCA-based PPI assay” value in data set [3] is “insignificant inhibition”.
Turning to `Cc1ccc(S(=O)(=O)Nc2ccc(C)cc2NS(=O)(=O)c2cccc(C(F)(F)F)c2)cc1` [CCG-234459], the “activity in EMSA” value in data set [1] is “concentration-responsive activity”. Also, in the data set with biotinylated pre-let-7d, the “binding to pre-let-7d (SPR)” value was “not pre-let-7d”. In addition, the “inhibition of Dicer-mediated pre-let-7d maturation” value in data set [2] is recorded as “insignificant inhibition”. Besides, the “inhibition of cat-ELCCA-based PPI assay” value in data set [3] is given as “insignificant inhibition”.
Regarding `Nc1ccccc1NS(=O)(=O)c1ccccc1` [Compound 3], the “activity (inhibition of pre-let-7d–Lin28A)” value in data set [4] is “inactive”.
With `O=S(=O)(Nc1cccc(NS(=O)(=O)c2ccccc2)c1)c1ccccc1` [Compound 4, N,N′-(1,3-phenylene)dibenzenesulfonamide], in data set [4], the “activity (inhibition of pre-let-7d–Lin28A)” value is “inactive”.
In the case of `O=S(=O)(c1ccccc1)N1CCN(S(=O)(=O)c2ccccc2)c2ccccc21` [Compound 5], in data set [4], the “activity (inhibition of pre-let-7d–Lin28A)” value was “inactive”.
Still for that read-out and setting: then `O=C(Nc1ccccc1NC(=O)c1ccccc1)c1ccccc1` [Compound 6], with “inactive”.

B1: 5'-TCO-pre-let-7d (structured_RNA)
RNA: AGAGGUAGUAGGUUGCAUAGUUUUAGGGCAGGGAUUUUGCCCACAAGGAGGUAACUAUACGACCUGCUGCCUUUCU
modifications: 5'-phosphate pentylamine (N5) linked to TCO-PEG4
As a reminder, the Kd is the free concentration of one partner at which half of the binding sites on the other are occupied at equilibrium, for simple one-to-one binding. A higher Kd goes with a looser complex. In data set [5], B1 yielded an equilibrium dissociation constant (Kd) of 106 nM.
